For assay [1], the species on record is Oryctolagus cuniculus. Description: Activity of rabbit liver adenosine kinase. An outline of the steps:
(§1)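 Adenosine kinase partially purified from rabbit liver. Assay in 20 mM KPO4 pH 5.8 with 0.7 mM ATP, 0.25 mM phosphoenol pyruvate, 0.5 mM MgCl2, 50 mM KCl, pyruvate kinase and 7–70 µM radioactive nucleoside substrate, at 25 °C. Reaction stopped with 0.25 M perchloric acid. Nucleotides separated by paper electrophoresis at pH 3.5 and counted by scintillation. Km, Ki and relative Vmax (adenosine = 100) derived.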

For assay [2], the species on record is Oryctolagus cuniculus. Description: Activity of rabbit liver adenosine kinase relative to adenosine. An outline of the steps:
as §1

In a further assay the test system is L2. Description: Growth inhibition of mouse L2 cells at 15 uM.

The structures appear in SMILES notation. Activity calls are given as the source filed them. No cut-off for these calls is given here.

Usually Km stands for the substrate concentration at which the rate is half of its maximum. Broadly, the Vmax is the rate approached at saturating substrate. `Nc1ncnc2c1ccn2[C@@H]1O[C@H](CO)[C@@H](O)[C@H]1O`: in the assay listed under Oryctolagus cuniculus [1], the Km was 9.5 µM and the Vmax came out at 3.57 µM/min. For the same compound, the Activity in the assay filed under Oryctolagus cuniculus [2] came out at 114. Also, the result with L2 was Active.
Consider `Nc1ncnc2c1ncn2[C@@H]1O[C@H](CO)[C@@H](O)[C@H]1O`, for which, in the assay listed under Oryctolagus cuniculus [1], the Km is 5.5 µM and the Vmax worked out at 3.13 µM/min.
